Measured values published in ChEMBL document CHEMBL3763019, “Discovery of benzenesulfonamide derivatives as potent PI3K/mTOR dual inhibitors with in vivo efficacies against hepatocellular carcinoma” (Bioorg Med Chem, 2016).

Experiments:
NCI-H23 = assay: Antiproliferative activity against human NCI-H23 cells incubated for 48 hrs by sulforhodamine B assay; assay type: functional; conditions: NCI-H23, 48 h
Summary of the method: (§1)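 Run externally by the US National Cancer Institute as part of its 60 human cancer cell line cytotoxicity screen (NCI-60).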

[1] = target: Phosphatidylinositol 4,5-bisphosphate 3-kinase catalytic subunit delta isoform (Homo sapiens, UniProt O00329); assay: Inhibition of PI3K-delta (unknown origin) using PIP2 as substrate incubated for 1 hr by Kinase-Glo luminescent kinase assay
[2] = target: T1, Serine/threonine-protein kinase mTOR (Homo sapiens, UniProt P42345); assay: Inhibition of insulin-stimulated mTOR phosphorylation in human A549 cells after 30 mins by Western blot analysis; assay type: cell-based
Summary of the method: (§2)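 A549 cells were insulin-stimulated for 2 h, then exposed to four compound concentrations for 30 min. Lysis was in ice-cold RIPA buffer, protein was quantified by BCA, and lysates were run on 10% SDS-PAGE and transferred to nitrocellulose. Detection was by infrared imaging, with β-actin as loading control.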

NCI-H322M = assay: Antiproliferative activity against human NCI-H322M cells incubated for 48 hrs by sulforhodamine B assay; assay type: functional; summary of the method: as §1
EKVX = assay: Antiproliferative activity against human EKVX cells incubated for 48 hrs by sulforhodamine B assay; assay type: functional
[3] = Antiproliferative activity against human UO31 cells incubated for 48 hrs by sulforhodamine B assay; assay type: functional; conditions: UO-31, 48 h
A549 = assay: Inhibition of insulin-stimulated PI3K in human A549 cells assessed as suppression of AKT phosphorylation at Ser473 after 30 mins by Western blot analysis; assay type: cell-based; summary of the method: as §2
KM12 = assay: Antiproliferative activity against human KM12 cells incubated for 48 hrs by sulforhodamine B assay; assay type: functional; conditions: KM12, 48 h; summary of the method: as §1
[4] = Antiproliferative activity against human DU145 cells incubated for 48 hrs by sulforhodamine B assay; assay type: functional; conditions: DU-145, 48 h; summary of the method: as §1
MDA-MB-468 = assay: Antiproliferative activity against human MDA-MB-468 cells incubated for 48 hrs by sulforhodamine B assay; assay type: functional; conditions: MDA-MB-468, 48 h; summary of the method: as §1
[5] = Antiproliferative activity against human OVCAR8 cells incubated for 48 hrs by sulforhodamine B assay; assay type: functional; conditions: OVCAR-8, 48 h; summary of the method: as §1
[6] = target: T1, Serine/threonine-protein kinase mTOR; assay: Inhibition of mTOR kinase (unknown origin) assessed as suppression of ULight-4E-BP1 substrate phosphorylation incubated for 1 hr by lance ultra assay
HT-29 = assay: Antiproliferative activity against human HT-29 cells incubated for 48 hrs by sulforhodamine B assay; assay type: functional; conditions: HT-29, 48 h; summary of the method: as §1
[7] = Cytotoxicity against human HCT116 cells after 72 hrs by MTT assay; assay type: functional, cell-based; conditions: HCT-116, 72 h
Summary of the method: (§3)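 Log-phase cells at 40,000–50,000 cells/mL in DMEM with 10% FBS and antibiotics were seeded and cultured overnight at 37 °C, 5% CO₂. Compounds were diluted in DMSO/PBS from 10^-4 to 10^-9 M and applied for 72 h. MTT (5 mg/mL stock) was then added for 4 h and absorbance read at 570 nm. IC50 came from nonlinear regression on triplicate wells, averaged.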

MDA-MB-231 = assay: Cytotoxicity against human MDA-MB-231 cells after 72 hrs by MTT assay; assay type: functional, cell-based; conditions: MDA-MB-231, 72 h; summary of the method: as §3
SN12C = assay: Antiproliferative activity against human SN12C cells incubated for 48 hrs by sulforhodamine B assay; assay type: functional; summary of the method: as §1
[8] = Cytotoxicity against human Bel7404 cells after 72 hrs by MTT assay; assay type: functional, cell-based; conditions: BEL-7404, 72 h; summary of the method: as §3
[9] = Antiproliferative activity against human SF295 cells incubated for 48 hrs by sulforhodamine B assay; assay type: functional; conditions: SF-295, 48 h; summary of the method: as §1
Malme-3M = assay: Antiproliferative activity against human MALME-3M cells incubated for 48 hrs by sulforhodamine B assay; assay type: functional; summary of the method: as §1
NCI-H460 = assay: Antiproliferative activity against human NCI-H460 cells incubated for 48 hrs by sulforhodamine B assay; assay type: functional; conditions: NCI-H460, 48 h; summary of the method: as §1
[10] = Antiproliferative activity against human SNB75 cells incubated for 48 hrs by sulforhodamine B assay; assay type: functional; conditions: SNB-75, 48 h; summary of the method: as §1
[11] = Antiproliferative activity against human Hs 578T cells incubated for 48 hrs by sulforhodamine B assay; assay type: functional
Mus musculus = assay: Toxicity in BALB/C nude mouse xenografted with human Bel7404 cells assessed as mortality at 30 mg/kg, po qd for 14 consecutive days; assay type: organism-based; conditions: in vivo
Summary of the method: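 Male BALB/C nude mice were implanted with BEL-7404 cells. When tumors reached 100–300 mm³ (after 12 days), mice were randomized to 6 per treatment group and 8 controls. The drug, suspended in 5% polysorbate 80 in water, was given orally once daily for 14 days from day 13. Body weight and mortality were tracked during dosing, and mice were sacrificed on day 29.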

[12] = Antiproliferative activity against human MOLT4 cells incubated for 48 hrs by sulforhodamine B assay; assay type: functional; conditions: MOLT-4, 48 h; summary of the method: as §1
SK-MEL-28 = assay: Antiproliferative activity against human SK-MEL-28 cells incubated for 48 hrs by sulforhodamine B assay; assay type: functional; conditions: SK-MEL-28, 48 h; summary of the method: as §1
[13] = Antiproliferative activity against human NCI-ADR-RES cells incubated for 48 hrs by sulforhodamine B assay; assay type: functional; summary of the method: as §1
[14] = Antiproliferative activity against human SW620 cells incubated for 48 hrs by sulforhodamine B assay; assay type: functional; conditions: SW-620, 48 h; summary of the method: as §1
[15] = target: Phosphatidylinositol 4,5-bisphosphate 3-kinase catalytic subunit gamma isoform (Homo sapiens, UniProt P48736); assay: Inhibition of PI3K-gamma (unknown origin) after 40 mins by ADP-Glo luminescent kinase assay
Summary of the method: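 Final enzyme was PI3Kβ 4.8 nM and PI3Kγ 7.6 nM. ADP-Glo reagent stopped the reaction (40 min), then detection reagent was added (60 min) and luminescence read. Percent inhibition was derived from RLU.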

[16] = Antiproliferative activity against human NCI60 incubated for 48 hrs by sulforhodamine B assay; assay type: functional; conditions: NCI60, 48 h; summary of the method: as §1
[17] = read-out: pLC50 (the source's name) (converted)

Phosphatidylinositol 4,5-bisphosphate 3-kinase catalytic subunit delta isoform, sequence (O00329 whole entry, canonical isoform): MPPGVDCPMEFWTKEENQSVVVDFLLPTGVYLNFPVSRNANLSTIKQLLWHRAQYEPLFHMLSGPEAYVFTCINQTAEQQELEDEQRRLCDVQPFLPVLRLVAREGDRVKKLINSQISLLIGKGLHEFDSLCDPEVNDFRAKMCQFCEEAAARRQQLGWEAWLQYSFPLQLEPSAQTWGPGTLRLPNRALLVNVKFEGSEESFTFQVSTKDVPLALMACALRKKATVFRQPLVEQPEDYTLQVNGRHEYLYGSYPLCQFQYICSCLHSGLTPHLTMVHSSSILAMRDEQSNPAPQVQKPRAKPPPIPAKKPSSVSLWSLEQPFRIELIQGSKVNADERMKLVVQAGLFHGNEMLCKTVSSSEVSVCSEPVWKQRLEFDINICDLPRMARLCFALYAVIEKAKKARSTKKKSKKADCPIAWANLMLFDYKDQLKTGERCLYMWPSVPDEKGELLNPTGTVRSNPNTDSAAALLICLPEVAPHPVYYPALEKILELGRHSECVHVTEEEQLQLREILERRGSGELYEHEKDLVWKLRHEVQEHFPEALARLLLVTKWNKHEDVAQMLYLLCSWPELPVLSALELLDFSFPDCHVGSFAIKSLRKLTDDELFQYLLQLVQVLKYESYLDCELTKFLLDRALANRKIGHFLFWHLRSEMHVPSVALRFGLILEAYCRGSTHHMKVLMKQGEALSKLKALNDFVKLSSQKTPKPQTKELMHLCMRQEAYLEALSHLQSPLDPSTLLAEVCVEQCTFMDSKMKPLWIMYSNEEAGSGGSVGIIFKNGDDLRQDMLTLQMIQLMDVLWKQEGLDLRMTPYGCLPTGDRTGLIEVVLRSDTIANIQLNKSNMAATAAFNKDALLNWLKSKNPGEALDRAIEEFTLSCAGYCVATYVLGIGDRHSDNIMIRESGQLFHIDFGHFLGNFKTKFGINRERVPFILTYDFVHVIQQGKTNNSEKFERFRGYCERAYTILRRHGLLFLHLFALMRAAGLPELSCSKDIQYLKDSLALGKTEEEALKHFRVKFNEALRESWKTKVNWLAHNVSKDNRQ
Phosphatidylinositol 4,5-bisphosphate 3-kinase catalytic subunit gamma isoform, sequence (P48736 whole entry, canonical isoform): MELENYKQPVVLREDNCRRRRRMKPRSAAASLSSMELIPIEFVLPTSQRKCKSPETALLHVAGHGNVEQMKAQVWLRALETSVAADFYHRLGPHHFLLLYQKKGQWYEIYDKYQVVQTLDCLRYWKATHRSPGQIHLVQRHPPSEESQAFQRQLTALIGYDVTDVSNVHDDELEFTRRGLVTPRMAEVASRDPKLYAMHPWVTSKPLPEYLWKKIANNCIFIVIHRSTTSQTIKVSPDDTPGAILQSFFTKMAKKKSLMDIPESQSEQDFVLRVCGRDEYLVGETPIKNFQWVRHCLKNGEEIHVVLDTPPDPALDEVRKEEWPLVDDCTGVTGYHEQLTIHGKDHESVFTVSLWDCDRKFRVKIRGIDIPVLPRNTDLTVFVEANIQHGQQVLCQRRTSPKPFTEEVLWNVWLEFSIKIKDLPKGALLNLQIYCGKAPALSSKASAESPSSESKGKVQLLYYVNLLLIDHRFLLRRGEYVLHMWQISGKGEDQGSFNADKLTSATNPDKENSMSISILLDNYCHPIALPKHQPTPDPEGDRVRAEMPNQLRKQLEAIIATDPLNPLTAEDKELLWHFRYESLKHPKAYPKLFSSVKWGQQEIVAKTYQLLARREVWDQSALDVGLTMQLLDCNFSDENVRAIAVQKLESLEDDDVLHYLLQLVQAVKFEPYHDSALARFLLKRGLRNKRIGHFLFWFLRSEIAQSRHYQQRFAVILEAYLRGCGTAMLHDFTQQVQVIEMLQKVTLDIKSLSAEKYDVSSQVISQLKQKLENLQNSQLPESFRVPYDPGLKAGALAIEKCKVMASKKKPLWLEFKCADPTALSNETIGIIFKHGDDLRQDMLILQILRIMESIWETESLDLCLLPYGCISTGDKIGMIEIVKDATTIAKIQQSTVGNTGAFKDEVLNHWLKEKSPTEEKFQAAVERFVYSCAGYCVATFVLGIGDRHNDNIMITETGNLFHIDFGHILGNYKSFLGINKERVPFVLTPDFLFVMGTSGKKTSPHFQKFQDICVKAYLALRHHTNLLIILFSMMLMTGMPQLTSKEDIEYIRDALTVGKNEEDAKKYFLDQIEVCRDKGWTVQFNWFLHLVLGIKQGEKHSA

COc1ncc(-c2ccc3nccc(C#CCN4CCN(S(C)(=O)=O)CC4)c3c2)cc1NS(=O)(=O)c1ccc(F)cc1F
GI50 (NCI-H23): 295 nM | CC50 (NCI-H23; [17]): 20 µM | TGI (NCI-H23; read-out: pTGI (converted)): 2690 nM | IC50 [1]: 14 nM | inhibition [2]: Dose-dependent effect | GI50 (NCI-H322M): 110 nM | CC50 (NCI-H322M; [17]): 36.3 µM | TGI (NCI-H322M; read-out: pTGI (converted)): 6.92 µM | GI50 (EKVX): 25.7 nM | CC50 (EKVX; [17]): 42.7 µM | GI50 [3]: 31.6 nM | CC50 [3, 17]: 39.8 µM | TGI ([3]; read-out: pTGI (converted)): 11.7 µM | inhibition (A549): Dose-dependent effect | GI50 (KM12): 275 nM | CC50 (KM12; [17]): 4.79 µM | TGI (KM12; read-out: pTGI (converted)): 1480 nM | GI50 [4]: 100 nM | CC50 [4, 17]: 41.7 µM | TGI ([4]; read-out: pTGI (converted)): 12.9 µM | GI50 (MDA-MB-468): 17 nM | CC50 (MDA-MB-468; [17]): 1380 nM | TGI (MDA-MB-468; read-out: pTGI (converted)): 85.1 nM | GI50 [5]: 251 nM | CC50 [5, 17]: 67.6 µM | TGI ([5]; read-out: pTGI (converted)): 10.7 µM | IC50 [6]: 5.4 nM | GI50 (HT-29): 20.4 nM | CC50 (HT-29; [17]): 35.5 µM | TGI (HT-29; read-out: pTGI (converted)): 1510 nM | IC50 [7]: 930 nM | IC50 (MDA-MB-231): 1440 nM | GI50 (SN12C): 102 nM | CC50 (SN12C; [17]): > 100 µM | TGI (SN12C; read-out: pTGI (converted)): 12.3 µM | IC50 [8]: 20 nM | GI50 [9]: 74.1 nM | CC50 [9, 17]: 29.5 µM | TGI ([9]; read-out: pTGI (converted)): 1000 nM | GI50 (Malme-3M): 19.9 nM | CC50 (Malme-3M; [17]): 33.9 µM | TGI (Malme-3M; read-out: pTGI (converted)): 324 nM | GI50 (NCI-H460): 51.3 nM | CC50 (NCI-H460; [17]): 30.9 µM | TGI (NCI-H460; read-out: pTGI (converted)): 2140 nM | GI50 [10]: 10.7 nM | CC50 [10, 17]: 28.8 µM | TGI ([10]; read-out: pTGI (converted)): 151 nM | GI50 [11]: 18.6 nM | CC50 [11, 17]: > 100 µM | Activity (Mus musculus): Non-toxic | GI50 [12]: 38 nM | CC50 [12, 17]: > 100 µM | TGI ([12]; read-out: pTGI (converted)): 1150 nM | GI50 (SK-MEL-28): 34.7 nM | CC50 (SK-MEL-28; [17]): 5.25 µM | TGI (SK-MEL-28; read-out: pTGI (converted)): 1050 nM | GI50 [13]: 355 nM | CC50 [13, 17]: 79.4 µM | TGI ([13]; read-out: pTGI (converted)): 12 µM | GI50 [14]: 229 nM | CC50 [14, 17]: 6.92 µM | TGI ([14]; read-out: pTGI (converted)): 1950 nM | IC50 [15]: 2.7 nM | GI50 [16]: 65 nM
